The list is not random: actives were taken first. Their share in the collection is about 9.4%.
Beta cell apopt: inhibitors of cytokine-induced beta cell apoptosis, primary screen, luminescence; 300,000 tested, 0.8% active; AID 435005, 2010; INS-1E cytokine-induced death, ATP luminescence, 48 h; percent of positive-control rescue, neutral wells zero; protection from apoptosis, % (no concentration beside the values);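 active = Every replicate reaches about 75%, or at least half do and their mean reaches it too, limit read from the data; inconclusive = At least half of replicates reach the limit but their mean does not; inactive = Under half of replicates reach the limit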;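 also: 0% = cytokine-treated negative control wells and 100% = positive control rescue; higher means more ATP so stronger rescue from cytokine killing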
CSC inhib: cancer stem cell viability inhibitors, primary screen, luminescence | 300,000 tested, 1.1% active | cancer stem cell-like cells viability | AID 2717, 2010 | inhibition, % at 7.5 µM; in the data active = inhibition above about 75%; inconclusive = no clear call, values can overlap the other calls; tested in HMLE shEcad cells
SKKanGAS inh: S. pyogenes SKKanGAS growth inhibitors in kanamycin, primary screen, streptokinase expression inhibitor project, SKKanGAS strain, BacTiter-Glo luminescence; inhibition, % at 7.5 µM; 300,000 tested, 1.3% active; 6 h;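 active = mean replicate score, as percent of positive control median, at least 50; inconclusive = mean below 50 but one replicate at or above 50; inactive = mean and every replicate below 50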;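 also: strain carries kanamycin resistance gene driven by streptokinase promoter and grows in 40 µg/ml kanamycin; loss of luminescence reflects streptokinase promoter inhibition or plain growth inhibition; 0% = median of DMSO wells and 100% = positive control at its reference dose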
T cruzi repl: inhibitors of intracellular T. cruzi growth, primary screen, luminescence, NIH3T3 host cells. T. cruzi beta-gal in NIH3T3, 90 h. inhibition, % (concentration not given with the values). 300,000 tested, 1.4% active. AID 1885, 2009;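 active = mean inhibition across valid replicates above about 55%, limit read from the data; inconclusive = mean below that limit but half or more replicates reach it; inactive = mean below it, under half of replicates reach it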;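 also: signal also drops with host cell toxicity which is not excluded here; 0% = plate median of DMSO wells and 100% = zero luminescence signal; higher percent means less beta-gal luminescence so fewer parasites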
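System: Mouse NIH/3T3 fibroblasts infected with β-gal-expressing T. cruzi Tulahuen C4 | Quantity: NIH/3T3 cells, 5,000 per well | Reagent: 5000 reporter trypomastigotes per well | Dosing: Compound pinned at 50 nL/well, DMSO | Schedule: 3 h host attachment, then at least 90 h co-culture | Detection: GalScreen luminescence, 60 min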
Mdm2 MdmX PPI: inhibitors of human Mdm2-MdmX association, primary screen, cell-based, luminescence, split luciferase, SaOS-2, uHTS. Protein Mdm4 (Homo sapiens) + E3 ubiquitin-protein ligase Mdm2 (Homo sapiens), …. SaOS-2 split-luciferase Mdm2/MdmX complementation. inhibition, % at 8 µM. 330,000 tested, 3% active;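 active = inhibition of at least 50% at 8 µM in the primary screen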
Lmaj promast: Leishmania major promastigote growth inhibition, primary screen | 200,000 tested, 9% active | AID 1063, 2008 | inhibition, % at 10 µM | Leishmania major promastigotes, resazurin fluorescence viability; in the data active = inhibition above about 50%;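 also: promastigotes grown with compound for 44 hours at 28 °C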
An asterisk follows results filed as active.

Results for CC(=O)Nc1ccc(C(=O)CSc2cc(C)c3cccc(C)c3n2)cc1 ?
Beta cell apopt: -10; CSC inhib: 10; SKKanGAS inh: 5; T cruzi repl: 23; Mdm2 MdmX PPI: 21; Lmaj promast: 51*

What do the screens show for `CCOc1ccc(C(=O)COC(=O)c2nc3nccc(C)n3n2)cc1`?
Beta cell apopt: 1; Mdm2 MdmX PPI: 5

What do the screens show for `O=C(CSc1nc(-c2ccccc2)c(-c2ccccc2)[nH]1)Nc1nccs1`?
Beta cell apopt: 2; SKKanGAS inh: 7; T cruzi repl: 19; Mdm2 MdmX PPI: -15; Lmaj promast: 98*

Results for CCOC(=O)c1sc2ncnc(NCC(c3cccs3)N(C)C)c2c1C (stereo unspecified) ?
Beta cell apopt: 3; CSC inhib: 60; SKKanGAS inh: 53*; T cruzi repl: 42; Mdm2 MdmX PPI: -14; Lmaj promast: 17

Results for Cc1cccc(NC(=S)NC2CC3CCC(C2)N3Cc2ccco2)c1 (stereo unspecified) ?
Beta cell apopt: -12; CSC inhib: -19; SKKanGAS inh: -4; T cruzi repl: -24; Mdm2 MdmX PPI: 19; Lmaj promast: 79*

Results for CCOc1c(Cl)cc(CNCC(C)C)cc1Cl ?
Beta cell apopt: -2; CSC inhib: -4; SKKanGAS inh: 2; T cruzi repl: 9; Mdm2 MdmX PPI: -8; Lmaj promast: 68*

How did CCOC(=O)c1c(C)nc2ccccc2c1-c1ccccc1 do in these assays?
Beta cell apopt: -6; SKKanGAS inh: -1; T cruzi repl: -12; Mdm2 MdmX PPI: 20; Lmaj promast: -2

Results for C=CCN(Cc1cc(OC)ccc1OC)C(=O)c1cc2ccc(OC)cc2[nH]1 ?
Beta cell apopt: 11; CSC inhib: 50; SKKanGAS inh: 7; T cruzi repl: 18; Mdm2 MdmX PPI: 33

What do the screens show for `Cc1noc(NS(=O)(=O)c2ccc(NC(=O)c3oc4ccc(Cl)cc4c3C)cc2)c1C`?
Beta cell apopt: -1; CSC inhib: 19; SKKanGAS inh: 64*; T cruzi repl: -3; Mdm2 MdmX PPI: 1

What do the screens show for `COc1cccc(CNc2ccc(N3CCCCC3)cc2)c1OC`?
Beta cell apopt: 20; CSC inhib: 5; Mdm2 MdmX PPI: 12; Lmaj promast: 100*

How did CC(C)(C)c1cc(C(=O)NCCCn2ccnc2)cc(C(C)(C)C)c1 do in these assays?
Beta cell apopt: 7; CSC inhib: -10; SKKanGAS inh: -2; T cruzi repl: 15; Mdm2 MdmX PPI: 13

What do the screens show for `CCCNC(=O)c1ccc(N2CCC3(CC2)CC(c2ccccc2)=NO3)c(NC(=O)c2ccco2)c1`?
Beta cell apopt: 19; CSC inhib: 23; SKKanGAS inh: 50*; T cruzi repl: 41; Mdm2 MdmX PPI: 41

What do the screens show for `COc1ccc([C@@H]2[C@@H]3C(=O)N(C(C)(C)C)C(=O)[C@@H]3[C@]3(Cc4ccccc4)C(=O)N(c4ccc(C)cc4)C(=O)N23)cc1`?
Beta cell apopt: -2; CSC inhib: -17; SKKanGAS inh: 2; T cruzi repl: 15; Mdm2 MdmX PPI: 39

How did COc1ccc(CSc2nc3ccccc3c(=O)n2CCCN2CCOCC2)cc1F do in these assays?
SKKanGAS inh: 7; T cruzi repl: 31; Mdm2 MdmX PPI: 15; Lmaj promast: 98*

How did CCCCOc1ccc(Cc2cnc(N)nc2N)cc1 do in these assays?
Beta cell apopt: 8; CSC inhib: 50; SKKanGAS inh: -1; T cruzi repl: 23; Mdm2 MdmX PPI: 15

What do the screens show for `Cc1ccc(NC(=O)CN(C)C(=O)c2ccccc2Sc2ccccc2C#N)cc1`?
Beta cell apopt: -1; CSC inhib: -6; SKKanGAS inh: -7; T cruzi repl: -4; Mdm2 MdmX PPI: 2

Results for C=C(C)COc1ccc(-c2nc(N)ncc2-c2ccc(Br)cc2)c(O)c1 ?
Beta cell apopt: -2; CSC inhib: 107*; SKKanGAS inh: 96*; T cruzi repl: 20; Mdm2 MdmX PPI: 19

Results for O=C1/C(=C/c2ccc([N+](=O)[O-])cc2)CCC1C1CCCC1 (stereo unspecified) ?
Beta cell apopt: -3; CSC inhib: 18; SKKanGAS inh: -6; T cruzi repl: 12; Mdm2 MdmX PPI: -3

How did O=C(CSc1nnc(Cn2nnc3ccccc32)o1)N(Cc1ccc(F)cc1)c1ccccc1 do in these assays?
Beta cell apopt: 109*; CSC inhib: 40; SKKanGAS inh: 4; T cruzi repl: 13; Mdm2 MdmX PPI: 13; Lmaj promast: 18

How did Cc1ccc(O)c(-c2cc(-c3cccc(F)c3)n[nH]2)c1 do in these assays?
Beta cell apopt: 15; CSC inhib: 41; SKKanGAS inh: 30; T cruzi repl: 5; Mdm2 MdmX PPI: -24; Lmaj promast: 99*

What do the screens show for `Cc1ccc(NS(=O)(=O)c2ccc(C3CCCCC3)cc2)cc1`?
Beta cell apopt: 43; CSC inhib: 10; SKKanGAS inh: 76*; T cruzi repl: -19; Mdm2 MdmX PPI: 24; Lmaj promast: 13

What do the screens show for `CCC1CCCCN1C(=O)CSc1n[nH]c(N)n1` (stereo unspecified)?
Beta cell apopt: -2; CSC inhib: 1; Mdm2 MdmX PPI: 0

Results for COc1ccc(-c2cn3c(C)c(C(=O)Nc4cccc(C)n4)sc3n2)cc1 ?
Beta cell apopt: -4; CSC inhib: -4; SKKanGAS inh: 11; T cruzi repl: -7; Mdm2 MdmX PPI: 22; Lmaj promast: 96*

What do the screens show for `CCCCNC(=S)N=Nc1c(O)n(Cc2ccccc2)c2ccccc12`?
Beta cell apopt: 8; CSC inhib: 80*; SKKanGAS inh: 22; T cruzi repl: 9; Mdm2 MdmX PPI: 38; Lmaj promast: 9

How did CCOC(=O)C1CCN(CCC(=O)Nc2ccc(C)cc2)CC1 do in these assays?
Beta cell apopt: 1; CSC inhib: -9; SKKanGAS inh: 3; T cruzi repl: 12; Mdm2 MdmX PPI: 4; Lmaj promast: 56*

How did CCOC(=O)C1=C(Cc2ccc(OC)cc2)C(=O)c2ccccc2C1=O do in these assays?
Lmaj promast: 24
